An excerpt weighted towards active compounds, which were near 3.5% of everything screened.
MrgX1 antag: antagonists of human MrgX1 receptor | Q96LB2 | MRGX1-HEK293 calcium flux, Fluo-4, BAM8-22 antagonism; stronger effect = lower value | B-score at 10 µM | actives 1.3% (n = 310,000);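 active = calcium-response B-score plate-corrected more than 3 library SD below zero, starting fluorescence within 5 deviations, no agonist response on first addition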;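 note: peak minus trough fluorescence over baseline after final BAM8-22 challenge near maximal dose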
Target sequence (Q96LB2 whole entry, looked up): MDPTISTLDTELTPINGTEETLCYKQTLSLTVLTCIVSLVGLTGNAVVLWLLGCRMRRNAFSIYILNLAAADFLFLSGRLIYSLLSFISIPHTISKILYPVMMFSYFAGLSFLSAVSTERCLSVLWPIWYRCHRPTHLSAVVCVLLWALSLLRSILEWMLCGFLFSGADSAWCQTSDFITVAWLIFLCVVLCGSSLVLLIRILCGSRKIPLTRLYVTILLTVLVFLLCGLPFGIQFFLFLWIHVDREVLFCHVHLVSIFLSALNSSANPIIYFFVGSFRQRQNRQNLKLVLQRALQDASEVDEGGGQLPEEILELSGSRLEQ
MrgX1 PAM: allosterically activates human MrgX1 receptor signaling; Q96LB2; MrgX1-HEK293, Fluo-4 calcium flux, FDSS; stronger effect = higher value; B-score at 10 µM; actives 0.63% (n = 310,000);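 active = plate-corrected calcium response at least 3 library SD above typical, normal starting fluorescence, not activating the receptor alone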;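 note: compound read alongside a low EC10 to EC30 dose of BAM8-22 agonist; peak minus trough fluorescence over baseline measured at the second addition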
MrgX1 ag: activates human MrgX1 receptor signaling; actives 0.44% (n = 310,000); B-score at 10 µM; MrgX1-HEK293 cells, Fluo-4 calcium fluorescence, agonist mode; stronger effect = higher value; AID 588627; Q96LB2;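 active = calcium response B-score plate-corrected fluorescence ratio at least 3 library SD, with starting fluorescence B-score inside 5 SD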
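Assay system: MrgX1-expressing HEK293 cells / Amount: fifteen thousand cells per well / Doses: test compound in the initial addition of three / Timing: cells plated overnight, dye loaded 0.5 h 37 °C, 0.5 h room temperature / Technique: kinetic calcium dye fluorescence, Fluo-4 NW / Control set: positive and negative controls per plate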
RGS4 act: potentiators or activators of RGS4; HEK293 M3R/inducible RGS4, carbachol calcium flux Fluo4; stronger effect = lower value; actives 0.92% (n = 310,000); AID 463111; B-score at 10 µM;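 active = B-score of the integrated calcium signal more than 4 SD below the library mean, with starting fluorescence not abnormally high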;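 note: negative B-score means reduced calcium response which marks RGS4 activation or potentiation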
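Test system: HEK293 cells with stable M3R and inducible RGS4; also added: carbachol at ECmax as muscarinic agonist stimulus; schedule: dye loading 30 min 37 °C, buffer rest 30 min RT; technique: kinetic calcium fluorescence imaging with Fluo4-AM dye, 2 µM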
RGS4 block: inhibitors of human RGS4; HEK293 M3R/RGS4 inducible, Fluo-4 calcium flux; stronger effect = higher value; triggered by carbachol at its EC20; AID 463165; P49798; actives 0.45% (n = 310,000); B-score at 10 µM;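 active = B-score, a plate-corrected calcium signal, over three deviations above library mean, with baseline fluorescence within five deviations of library mean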;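 note: RGS4 expression induced by doxycycline in cells with stable M3 receptor; B-score is computed from the integrated fluorescence ratio over baseline after carbachol; higher B-score means a larger calcium signal and so more RGS4 inhibition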
Target sequence (P49798 whole entry, looked up): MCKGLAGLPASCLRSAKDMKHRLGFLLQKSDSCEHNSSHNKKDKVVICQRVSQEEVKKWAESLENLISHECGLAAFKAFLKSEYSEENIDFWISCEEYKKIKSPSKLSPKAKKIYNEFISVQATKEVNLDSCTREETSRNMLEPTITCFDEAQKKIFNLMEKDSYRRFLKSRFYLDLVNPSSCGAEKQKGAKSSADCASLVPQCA
Each line names hits and unclear results; the compound was inactive in the other large screens; ! = not confirmed by another sample.

COc1ccc(C(=O)NCC(=O)N2CCCCC2)cc1OC	none
COc1ccc(CN(C)CC(=O)Nc2ccccc2-c2ccccc2)c(OC)c1	none
CCOc1ccc(C(=O)NCC(=O)NCC(c2cccs2)N2CCOCC2)cc1 (configuration not stated)	none
CC[N+](C)(CC)CCC/C(=N/O)C(O)(c1ccccc1)c1ccccc1	RGS4 act -9.72
COC(=O)c1ccccc1NC(=O)CN1CCc2ccccc2C1	none
COc1ccccc1C(=O)OCC(=O)Nc1ccc(OC(F)F)cc1	none
CCN1/C(=C/c2ccc3cc(C)ccc3[n+]2CC)Sc2ccc3sccc3c21	MrgX1 ag 39
S=C1NC[C@H](CC2CCCCC2)N1CCc1cccc2ccccc12	none
Cc1cc(C)c2c(CN3CCN(Cc4ccccc4)CC3)cc(=O)oc2c1	none
COCCCNC(=O)c1cc2c(=O)n3cc(C)ccc3nc2nc1NCC1CCCO1 (configuration not stated)	MrgX1 antag -7.6
COc1ccc(NC(=O)CCCNC(=O)Cn2cnc3sc4c(c3c2=O)CCCC4)c(OC)c1	none
COc1cc(/C=N/n2cc(-c3ccccc3)[nH]c2=S)cc(OC)c1O	MrgX1 PAM 11
Oc1ccccc1-c1nc(NCC2CCCO2)c2ccccc2n1 (configuration not stated)	RGS4 act -8.45
CC(=O)N1CCN(c2ccc(NC(=O)c3ccc([N+](=O)[O-])cc3Cl)cc2)CC1	none
c1ccc(Cc2noc(CN3CCCN(C4Cc5ccccc5C4)CC3)n2)cc1	RGS4 act -6.97
Cc1csc(N/N=C/c2c(F)cccc2Cl)n1	MrgX1 PAM 9.76
Cn1cccc1/C=C(/C#N)C(N)=S	none
O=C(/C=C/c1c(F)cccc1Cl)NCc1ccco1	MrgX1 antag -4.5
O=C(CN1C(=O)C(=O)N(Cc2ccco2)C1=O)NC1CCCCC1	none
CCOC(=O)c1c(CSc2ccc(CC)cc2)oc2ccc(O)c(CN(C)C)c12	MrgX1 antag -5.91
COc1cc(C(=O)OC(C)CN2CCCCC2)cc(OC)c1OC (configuration not stated)	none
O=C(N/N=C/c1cc(Br)c(O)c(Br)c1)c1cc2c(ccc3ccccc32)o1	RGS4 act -7.28
OC(CNCCC1C=Nc2ccccc21)Cn1c2ccc(Cl)cc2c2cc(Cl)ccc21 (configuration not stated)	RGS4 block 7.4
c1ccc2c(c1)[nH]c1c(N3CCC4(CC3)OCCO4)ncnc12	none
COc1cccc(S(=O)(=O)Nc2cccc(C(=O)N3CCCC3)c2)c1	none
COc1ccc2oc(C(=O)N3CCN(S(=O)(=O)c4cccc([N+](=O)[O-])c4)CC3)c(C)c2c1	MrgX1 PAM 16.5
COc1ccc(C(=O)NN2CCCCC2)cc1OC	MrgX1 antag -5
O=C(Nc1ccccc1C(F)(F)F)N1CCN(C(c2ccccc2)c2ccccc2)CC1	MrgX1 antag -7.1
CC(OC(=O)c1cc2sccc2n1C)C(=O)NCc1ccco1 (configuration not stated)	none
COc1ccc(-c2cc(C(F)(F)F)n3ncc(C(=O)NCc4ccco4)c3n2)cc1	none
COC(=O)[C@@]1(Cc2ccc(OC)cc2)[C@H]2c3cc(C(=O)N4CCCC4)n(Cc4c(CO)[nH]cc(C)c4=O)c3C[C@H]2CN1C(=O)c1ccccc1	MrgX1 antag -5.6
Cc1ccc(S(=O)(=O)n2cccc2C)cc1	none
CCCCN(CCCC)CCCN1CC(=O)N2[C@@H](Cc3c([nH]c4ccccc34)C2(C)C)C1=O	RGS4 act -8.4
O=C(CN1CCN(S(=O)(=O)c2ccc(F)cc2)CC1)Nc1ccc(F)cc1F	none
COc1ccc(/C=C2\SC(c3ccc(C)cc3)=NC2=O)cc1OC	none
CCS(=O)(=O)C1=NSC2=NC(=O)/C(=C\c3ccc(OS(=O)(=O)c4ccccc4)c(OC)c3)C(=N)N21	MrgX1 PAM 33.3
C[C@]12C=CC(=O)C=C1CC[C@@H]1C2=CC[C@]2(C)[C@@H](C(=O)CN3CCN(c4cc(N5CCCC5)nc(N5CCCC5)n4)CC3)CC[C@@H]12	MrgX1 ag 37.8
CCOC(=O)c1ccc2c(c1)n(CC)c(/C=C/N(C)c1ccccc1)[n+]2CC	MrgX1 antag -5
CCN(CC)c1ccc(/C=N/N=C(N)N)c(O)c1	MrgX1 antag -5.5, MrgX1 PAM 7.8
NS(=O)(=O)c1ccc(-c2ccc(/C=C3\SC(=S)N(C4CCS(=O)(=O)C4)C3=O)o2)cc1 (configuration not stated)	MrgX1 antag -8.6
c1ccc(SCCN2CCN(c3ccccc3)CC2)cc1	none
COc1cnn(-c2ccc(Br)cc2)c(=O)c1SCc1ccccc1	none
CCN1CCN(CC(=O)N/N=C/c2cc(Br)cs2)CC1	none
CCN=C1S/C(=C\c2ccc(OCC)c(OC)c2)C(=O)N1CC	MrgX1 antag -5.1
Brc1cccc(-c2nnc3n2CCCCC3)c1	none
O=C(Cn1cnc([N+](=O)[O-])c1)NCc1ccc(F)cc1	none
CCCOc1ccccc1C1CC(=O)NC(C)=C1C(=O)OCC(C)C (configuration not stated)	none
COc1ccc(C(C)=O)cc1CSCc1cc(C(C)=O)ccc1OC	none
CCN(CC)C(=O)Oc1ccc2oc(=O)cc(-c3cc4cccc(OC)c4o3)c2c1	RGS4 act -7.2
CCCCCCc1cc2cc(C(=O)OCC)c(=O)oc2cc1O	MrgX1 antag -7.3
CCn1cc([N+](=O)[O-])nc1C	MrgX1 antag -7.5
Cc1ccccc1CN1CCCC(C(=O)Nc2ccccc2Oc2cccnc2)C1 (configuration not stated)	none
COc1ccc(N2CCN(C(=O)c3c(-c4c(F)cccc4Cl)noc3C)CC2)cc1	none
O=c1c(C(c2ccccc2)c2c(O)sc3ccccc3c2=O)c(O)sc2ccccc12	MrgX1 antag -4.6
Cc1ccc(Cl)cc1N1CCN(C(=O)c2cc3c(=O)n(C)c4ccccc4c3n2C)CC1	RGS4 act -7.2
COc1ccc(CC(=O)NC(=S)NNC(=O)COc2c(C)cccc2C)cc1	MrgX1 ag 27.3
COc1ccc(NC(=O)COC(=O)c2ccc(OCc3ccccc3Cl)c(OC)c2)c(OC)c1	MrgX1 antag -6.02
